Data published in ChEMBL document CHEMBL3091412, “Discovery of an irreversible HCV NS5B polymerase inhibitor” (Bioorg Med Chem Lett, 2013).

Experiments:
Rattus norvegicus [1] = assay: Toxicity in rat at 10 to 500 mg/kg measured up to 2 weeks; type: organism-based; parameters: dose 10-500 mg/kg; conditions: in vivo, 336 h
Rattus norvegicus [2] = assay: Toxicity in rat assessed as mortality at 250 to 2000 mg/kg measured up to 1 day; type: organism-based; parameters: dose 250-2000 mg/kg; conditions: in vivo, 24 h
Outline: (§1)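 Single-dose rat toxicity study with dose groups of 250, 500, 1000 and 2000 mg/kg. Animals were monitored for clinical signs of toxicity, including stool appearance, and for mortality.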

Rattus norvegicus [3] = assay: Toxicity in rat assessed as soft and mucoid stool at 1000 to 2000 mg/kg measured up to 1 day; type: organism-based; parameters: dose 1000-2000 mg/kg; conditions: in vivo, 24 h; outline: as §1
Salmonella typhimurium [4] = assay: Induction of mutagenicity in Salmonella Typhimurium TA 100 by mini-Ames assay; type: toxicity, organism-based; conditions: salmonella enterica subsp. enterica serovar typhimurium
Outline: (§2)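 Mini-Ames mutagenicity test against Salmonella strains TA 97a, TA 100 and TA 102.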

Salmonella typhimurium [5] = assay: Induction of mutagenicity in Salmonella Typhimurium TA 102 by mini-Ames assay; type: toxicity, organism-based; conditions: salmonella enterica subsp. enterica serovar typhimurium; outline: as §2
Salmonella typhimurium [6] = assay: Induction of mutagenicity in Salmonella Typhimurium TA 97a by mini-Ames assay; type: toxicity, organism-based; conditions: salmonella enterica subsp. enterica serovar typhimurium; outline: as §2
hERG (KCNH2) = hERG (KCNH2) (Homo sapiens, UniProt Q12809); assay: Inhibition of human ERG at 2 uM by voltage clamp assay
Sequence of hERG (KCNH2) (Q12809 whole entry): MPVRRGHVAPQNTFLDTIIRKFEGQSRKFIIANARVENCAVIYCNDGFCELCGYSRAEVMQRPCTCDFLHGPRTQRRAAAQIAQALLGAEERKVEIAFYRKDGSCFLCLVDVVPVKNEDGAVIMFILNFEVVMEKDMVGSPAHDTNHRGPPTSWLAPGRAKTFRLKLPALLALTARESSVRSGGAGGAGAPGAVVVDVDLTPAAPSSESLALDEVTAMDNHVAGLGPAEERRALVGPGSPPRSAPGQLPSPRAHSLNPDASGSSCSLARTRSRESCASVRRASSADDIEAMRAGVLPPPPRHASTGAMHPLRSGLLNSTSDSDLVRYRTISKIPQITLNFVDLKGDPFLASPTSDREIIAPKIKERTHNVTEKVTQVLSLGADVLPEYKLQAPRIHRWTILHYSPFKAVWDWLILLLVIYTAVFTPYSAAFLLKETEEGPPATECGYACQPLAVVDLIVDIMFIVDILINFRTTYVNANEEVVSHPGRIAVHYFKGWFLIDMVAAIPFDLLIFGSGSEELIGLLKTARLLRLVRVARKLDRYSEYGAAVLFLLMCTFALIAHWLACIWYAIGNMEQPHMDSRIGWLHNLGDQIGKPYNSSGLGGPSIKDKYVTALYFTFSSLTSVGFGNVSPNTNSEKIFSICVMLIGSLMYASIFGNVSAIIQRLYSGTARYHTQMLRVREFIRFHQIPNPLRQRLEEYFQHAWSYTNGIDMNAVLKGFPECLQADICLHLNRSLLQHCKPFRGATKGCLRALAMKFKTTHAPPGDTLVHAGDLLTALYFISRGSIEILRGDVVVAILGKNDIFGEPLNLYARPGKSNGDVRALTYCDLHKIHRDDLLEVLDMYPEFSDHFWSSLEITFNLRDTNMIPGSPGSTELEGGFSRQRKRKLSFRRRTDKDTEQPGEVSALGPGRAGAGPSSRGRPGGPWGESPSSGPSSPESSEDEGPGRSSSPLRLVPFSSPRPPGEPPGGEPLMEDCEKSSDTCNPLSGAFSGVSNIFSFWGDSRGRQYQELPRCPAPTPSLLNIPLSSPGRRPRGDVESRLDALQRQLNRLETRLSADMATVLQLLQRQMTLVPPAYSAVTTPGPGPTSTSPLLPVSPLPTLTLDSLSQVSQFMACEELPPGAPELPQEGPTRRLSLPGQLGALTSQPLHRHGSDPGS

Cytochrome P450 2D6 [7] = target: T1, Cytochrome P450 2D6 (Homo sapiens, UniProt P10635); assay: Inhibition of CYP2D6 in human liver microsomes measured after compound pre-incubation; type: ADME
T1 sequence (P10635 whole entry): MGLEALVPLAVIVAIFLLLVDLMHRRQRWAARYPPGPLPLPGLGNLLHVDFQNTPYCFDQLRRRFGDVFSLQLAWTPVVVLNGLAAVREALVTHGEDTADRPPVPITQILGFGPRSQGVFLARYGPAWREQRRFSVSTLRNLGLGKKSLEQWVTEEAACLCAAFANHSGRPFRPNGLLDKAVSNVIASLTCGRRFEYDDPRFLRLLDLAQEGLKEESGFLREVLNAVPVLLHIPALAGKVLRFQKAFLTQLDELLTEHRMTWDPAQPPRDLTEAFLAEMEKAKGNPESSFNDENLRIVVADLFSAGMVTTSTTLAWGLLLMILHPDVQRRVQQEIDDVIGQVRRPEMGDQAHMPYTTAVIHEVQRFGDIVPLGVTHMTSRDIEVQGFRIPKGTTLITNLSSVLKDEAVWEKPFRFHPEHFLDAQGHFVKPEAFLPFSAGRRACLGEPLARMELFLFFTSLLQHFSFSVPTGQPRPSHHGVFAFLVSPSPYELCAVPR
Outline: (§3)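 Human liver microsomes; CYP inhibition measured with compound added concurrently or after pre-incubation; concentration inhibiting 50% of enzyme activity determined.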

Cytochrome P450 2D4 [8] = target: T2, Cytochrome P450 2D4 (Rattus norvegicus, UniProt Q64680); assay: Inhibition of rat CYP2D4 measured after compound pre-incubation; type: ADME
T2 sequence (Q64680 whole entry): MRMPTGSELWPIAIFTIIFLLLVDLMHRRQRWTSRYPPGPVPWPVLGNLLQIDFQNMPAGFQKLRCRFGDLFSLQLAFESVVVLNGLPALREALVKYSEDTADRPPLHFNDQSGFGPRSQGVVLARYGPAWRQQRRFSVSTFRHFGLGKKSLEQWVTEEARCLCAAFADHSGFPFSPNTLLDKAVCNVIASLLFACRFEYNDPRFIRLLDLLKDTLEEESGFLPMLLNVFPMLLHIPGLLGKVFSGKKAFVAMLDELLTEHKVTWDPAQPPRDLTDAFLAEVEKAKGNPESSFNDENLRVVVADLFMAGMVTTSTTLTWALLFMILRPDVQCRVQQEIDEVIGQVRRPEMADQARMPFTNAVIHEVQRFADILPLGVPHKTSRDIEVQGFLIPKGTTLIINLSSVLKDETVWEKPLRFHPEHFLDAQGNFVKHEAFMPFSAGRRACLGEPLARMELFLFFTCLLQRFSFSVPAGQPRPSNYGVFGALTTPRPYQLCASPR

Cytochrome P450 2C19 [9] = target: T3, Cytochrome P450 2C19 (Homo sapiens, UniProt P33261); assay: Inhibition of […] in human liver microsomes measured after compound pre-incubation; type: ADME
T3 sequence (P33261 whole entry): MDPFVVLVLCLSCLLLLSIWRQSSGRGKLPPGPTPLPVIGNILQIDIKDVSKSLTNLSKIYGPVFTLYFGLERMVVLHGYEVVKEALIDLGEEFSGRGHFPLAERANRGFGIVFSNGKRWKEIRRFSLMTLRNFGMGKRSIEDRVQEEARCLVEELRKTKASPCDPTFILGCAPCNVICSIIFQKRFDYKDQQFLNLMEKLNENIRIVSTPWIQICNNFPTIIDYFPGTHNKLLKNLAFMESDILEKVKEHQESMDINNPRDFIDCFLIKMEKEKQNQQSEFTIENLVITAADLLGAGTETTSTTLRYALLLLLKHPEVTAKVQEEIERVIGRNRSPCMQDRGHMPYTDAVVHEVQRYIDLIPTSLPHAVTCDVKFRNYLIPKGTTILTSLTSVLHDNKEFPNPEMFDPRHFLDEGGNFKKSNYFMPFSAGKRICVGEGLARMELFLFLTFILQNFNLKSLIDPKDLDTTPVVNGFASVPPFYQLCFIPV

Cytochrome P450 2C9 [10] = target: T4, Cytochrome P450 2C9 (Homo sapiens, UniProt P11712); assay: Inhibition of CYP2C9 in human liver microsomes measured after compound pre-incubation; type: ADME; outline: as §3
T4 sequence (P11712 whole entry): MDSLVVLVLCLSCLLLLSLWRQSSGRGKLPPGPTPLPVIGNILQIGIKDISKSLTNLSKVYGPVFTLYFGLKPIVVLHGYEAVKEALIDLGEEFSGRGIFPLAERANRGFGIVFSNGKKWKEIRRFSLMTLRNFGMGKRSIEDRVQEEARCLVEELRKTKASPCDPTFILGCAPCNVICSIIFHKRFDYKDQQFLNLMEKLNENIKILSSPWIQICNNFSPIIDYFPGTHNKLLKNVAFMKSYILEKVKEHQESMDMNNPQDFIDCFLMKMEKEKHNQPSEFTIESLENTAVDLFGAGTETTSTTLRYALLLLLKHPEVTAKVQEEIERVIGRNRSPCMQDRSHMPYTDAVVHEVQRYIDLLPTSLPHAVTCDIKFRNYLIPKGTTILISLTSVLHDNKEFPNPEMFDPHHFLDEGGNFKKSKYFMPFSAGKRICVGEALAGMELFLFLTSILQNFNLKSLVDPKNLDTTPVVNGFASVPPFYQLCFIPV

Cytochrome P450 2C8 [11] = target: T5, Cytochrome P450 2C8 (Homo sapiens, UniProt P10632); assay: Inhibition of CYP2C8 in human liver microsomes measured after compound pre-incubation; type: ADME; outline: as §3
T5 sequence (P10632 whole entry): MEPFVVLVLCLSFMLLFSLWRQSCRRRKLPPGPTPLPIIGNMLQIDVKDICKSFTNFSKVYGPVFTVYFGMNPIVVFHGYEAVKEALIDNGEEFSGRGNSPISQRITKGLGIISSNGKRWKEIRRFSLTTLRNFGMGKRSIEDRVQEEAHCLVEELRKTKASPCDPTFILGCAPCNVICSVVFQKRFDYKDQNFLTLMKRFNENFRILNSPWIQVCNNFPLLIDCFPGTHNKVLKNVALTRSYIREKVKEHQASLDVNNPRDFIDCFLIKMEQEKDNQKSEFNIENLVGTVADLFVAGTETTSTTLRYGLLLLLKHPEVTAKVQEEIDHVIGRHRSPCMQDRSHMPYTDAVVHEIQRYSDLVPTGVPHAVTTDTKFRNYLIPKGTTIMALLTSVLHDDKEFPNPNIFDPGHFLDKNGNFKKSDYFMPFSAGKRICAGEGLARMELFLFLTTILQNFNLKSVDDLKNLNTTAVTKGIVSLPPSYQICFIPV

Cytochrome P450 1A2 [12] = target: T6, Cytochrome P450 1A2 (Homo sapiens, UniProt P05177); assay: Inhibition of CYP1A2 in human liver microsomes measured after compound pre-incubation; type: ADME; outline: as §3
T6 sequence (P05177 whole entry): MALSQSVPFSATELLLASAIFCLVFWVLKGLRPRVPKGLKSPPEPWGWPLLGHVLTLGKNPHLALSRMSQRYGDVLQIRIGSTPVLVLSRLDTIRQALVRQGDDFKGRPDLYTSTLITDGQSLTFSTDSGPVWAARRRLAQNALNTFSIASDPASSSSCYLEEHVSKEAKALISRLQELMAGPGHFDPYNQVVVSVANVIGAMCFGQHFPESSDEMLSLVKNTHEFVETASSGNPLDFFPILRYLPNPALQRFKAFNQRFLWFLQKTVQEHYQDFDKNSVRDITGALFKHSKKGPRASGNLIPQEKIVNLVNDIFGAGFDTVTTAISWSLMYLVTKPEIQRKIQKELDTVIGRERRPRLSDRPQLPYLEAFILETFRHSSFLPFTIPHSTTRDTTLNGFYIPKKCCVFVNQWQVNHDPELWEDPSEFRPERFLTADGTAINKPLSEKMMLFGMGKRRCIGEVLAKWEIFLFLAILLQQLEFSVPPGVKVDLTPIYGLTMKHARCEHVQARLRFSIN

Cytochrome P450 3A4 [13] = target: T7, Cytochrome P450 3A4 (Homo sapiens, UniProt P08684); assay: Inhibition of CYP3A4 in human liver microsomes measured after compound pre-incubation; type: ADME; outline: as §3
T7 sequence (P08684 whole entry): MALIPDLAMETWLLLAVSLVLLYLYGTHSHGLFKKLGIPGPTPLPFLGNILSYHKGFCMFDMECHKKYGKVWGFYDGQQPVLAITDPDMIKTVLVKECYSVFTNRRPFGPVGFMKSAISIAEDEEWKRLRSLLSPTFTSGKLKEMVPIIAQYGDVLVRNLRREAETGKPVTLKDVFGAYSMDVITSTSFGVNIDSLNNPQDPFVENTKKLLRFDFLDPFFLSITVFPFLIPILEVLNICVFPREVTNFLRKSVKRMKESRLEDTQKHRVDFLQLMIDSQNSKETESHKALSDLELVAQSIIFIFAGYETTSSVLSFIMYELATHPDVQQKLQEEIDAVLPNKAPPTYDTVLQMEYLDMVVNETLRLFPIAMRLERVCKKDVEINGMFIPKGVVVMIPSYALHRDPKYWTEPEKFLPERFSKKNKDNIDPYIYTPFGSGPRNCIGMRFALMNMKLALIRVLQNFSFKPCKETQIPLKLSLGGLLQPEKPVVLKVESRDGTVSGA

Cytochrome P450 2D6 [14] = target: T1, Cytochrome P450 2D6; assay: Inhibition of CYP2D6 in human liver microsomes measured after concurrent incubation; type: ADME; outline: as §3
Cytochrome P450 2D4 [15] = target: T2, Cytochrome P450 2D4; assay: Inhibition of rat CYP2D4 measured after concurrent incubation; type: ADME
Cytochrome P450 2C19 [16] = target: T3, Cytochrome P450 2C19; assay: Inhibition of […] in human liver microsomes measured after concurrent incubation; type: ADME
Cytochrome P450 2C9 [17] = target: T4, Cytochrome P450 2C9; assay: Inhibition of CYP2C9 in human liver microsomes measured after concurrent incubation; type: ADME; outline: as §3
Cytochrome P450 2C8 [18] = target: T5, Cytochrome P450 2C8; assay: Inhibition of CYP2C8 in human liver microsomes measured after concurrent incubation; type: ADME; outline: as §3
Cytochrome P450 1A2 [19] = target: T6, Cytochrome P450 1A2; assay: Inhibition of CYP1A2 in human liver microsomes measured after concurrent incubation; type: ADME; outline: as §3
Cytochrome P450 3A4 [20] = target: T7, Cytochrome P450 3A4; assay: Inhibition of CYP3A4 in human liver microsomes measured after concurrent incubation; type: ADME; outline: as §3
Cynomolgus monkey [21] = assay: Drug metabolism in cynomolgus monkey assessed as sulfate conjugate formation administered as single oral dose; type: ADME, organism-based, Macaca fascicularis; conditions: in vivo
Outline: (§4)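 Radiolabeled [3H] compound given as single oral dose to monkey; bile and urine excretion and metabolites profiled, including parent fraction in bile and glutathione or sulfate conjugates.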

Cynomolgus monkey [22] = assay: Drug metabolism in cynomolgus monkey assessed as glutathione conjugate formation administered as single oral dose; type: ADME, organism-based, Macaca fascicularis; conditions: in vivo; outline: as §4
[23] = Drug excretion in cynomolgus monkey bile assessed as parent compound administered as single oral dose; type: ADME, Macaca fascicularis; conditions: read-out: Drug excretion; outline: as §4
[24] = Cmax in fed cynomolgus monkey at 100 mg/kg, po; type: ADME, organism-based, Macaca fascicularis; parameters: dose 100 mg/kg, route oral; conditions: in vivo
Outline: (§5)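 Given orally as crystalline sodium salt to fed male Sprague Dawley rats (30–500 mg/kg) or fed male Cynomolgus monkeys (10–100 mg/kg) to assess dose exposure; plasma AUC and Cmax determined.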

[25] = Cmax in fed cynomolgus monkey at 30 mg/kg, po; type: ADME, organism-based, Macaca fascicularis; parameters: dose 30 mg/kg, route oral; conditions: in vivo; outline: as §5
[26] = Cmax in fed cynomolgus monkey at 10 mg/kg, po; type: ADME, organism-based, Macaca fascicularis; parameters: dose 10 mg/kg, route oral; conditions: in vivo; outline: as §5
[27] = Cmax in fed Sprague-Dawley rat at 500 mg/kg, po; type: ADME, organism-based; parameters: dose 500 mg/kg, route oral; conditions: in vivo; outline: as §5
[28] = Cmax in fed Sprague-Dawley rat at 250 mg/kg, po; type: ADME, organism-based; parameters: dose 250 mg/kg, route oral; conditions: in vivo; outline: as §5
[29] = Cmax in fed Sprague-Dawley rat at 100 mg/kg, po; type: ADME, organism-based; parameters: dose 100 mg/kg, route oral; conditions: in vivo; outline: as §5
[30] = Cmax in fed Sprague-Dawley rat at 30 mg/kg, po; type: ADME, organism-based; parameters: dose 30 mg/kg, route oral; conditions: in vivo; outline: as §5
[31] = AUC in fed cynomolgus monkey at 100 mg/kg, po; type: ADME, organism-based, Macaca fascicularis; parameters: dose 100 mg/kg, route oral; conditions: plasma; outline: as §5
[32] = AUC in fed cynomolgus monkey at 30 mg/kg, po; type: ADME, organism-based, Macaca fascicularis; parameters: dose 30 mg/kg, route oral; conditions: plasma; outline: as §5
[33] = AUC in fed cynomolgus monkey at 10 mg/kg, po; type: ADME, organism-based, Macaca fascicularis; parameters: dose 10 mg/kg, route oral; conditions: plasma; outline: as §5
[34] = AUC in fed Sprague-Dawley rat at 500 mg/kg, po; type: ADME, organism-based; parameters: dose 500 mg/kg, route oral; conditions: plasma; outline: as §5
[35] = AUC in fed Sprague-Dawley rat at 250 mg/kg, po; type: ADME, organism-based; parameters: dose 250 mg/kg, route oral; conditions: plasma; outline: as §5
[36] = AUC in fed Sprague-Dawley rat at 100 mg/kg, po; type: ADME, organism-based; parameters: dose 100 mg/kg, route oral; conditions: plasma; outline: as §5
[37] = AUC in fed Sprague-Dawley rat at 30 mg/kg, po; type: ADME, organism-based; parameters: dose 30 mg/kg, route oral; conditions: plasma; outline: as §5
Hepatitis C virus = assay: Antiviral activity against HCV Con1 in eplicon cells after 3 days by RT-PCR analysis; type: functional, organism-based, Hepacivirus hominis; conditions: isolate Con1, 72 h
Outline: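 HCV 1b-Con1 replicon cells seeded at 5000 cells/well one day before treatment; inhibitor in DMSO added as 10 serial twofold dilutions in duplicate (final 0.5% DMSO, 5% FBS). Harvested 3 days post dosing; replicon RNA quantified by real-time RT-PCR (Taqman), GAPDH RNA as endogenous control; EC50 calculated.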

[38] = Irreversible inhibition of HCV1b NS5B delta21 polymerase by radiolabeled nucleotide incorporation assay; parameters: species or system Hepatitis C virus subtype 1b

Compound: Cc1cc2c(-c3ccc[nH]c3=O)c(C(=O)O)n(Cc3cc4ccccc4nc3Cl)c2cc1F
- Activity (Rattus norvegicus [1]): Non-toxic
- Activity (Rattus norvegicus [2]): Non-toxic
- Activity (Rattus norvegicus [3]): Toxic
- Activity (Salmonella typhimurium [4]): Non-toxic
- Activity (Salmonella typhimurium [5]): Non-toxic
- Activity (Salmonella typhimurium [6]): Non-toxic
- inhibition at 2 µM (hERG (KCNH2)): 6%
- IC50 (Cytochrome P450 2D6 [7]): > 50 µM
- IC50 (Cytochrome P450 2D4 [8]): > 50 µM
- IC50 (Cytochrome P450 2C19 [9]): > 50 µM
- IC50 (Cytochrome P450 2C9 [10]): > 50 µM
- IC50 (Cytochrome P450 2C8 [11]): 30 µM
- IC50 (Cytochrome P450 1A2 [12]): > 50 µM
- IC50 (Cytochrome P450 3A4 [13]): > 50 µM
- IC50 (Cytochrome P450 2D6 [14]): > 50 µM
- IC50 (Cytochrome P450 2D4 [15]): > 50 µM
- IC50 (Cytochrome P450 2C19 [16]): > 50 µM
- IC50 (Cytochrome P450 2C9 [17]): > 50 µM
- IC50 (Cytochrome P450 2C8 [18]): 21 µM
- IC50 (Cytochrome P450 1A2 [19]): > 50 µM
- IC50 (Cytochrome P450 3A4 [20]): > 50 µM
- Stability (Cynomolgus monkey [21]): Stable
- Stability (Cynomolgus monkey [22]): Stable
- dose excreted [23]: 81%
- Cmax [24]: 2 µM
- Cmax [25]: 1.3 µM
- Cmax [26]: 0.9 µM
- Cmax [27]: 65 µM
- Cmax [28]: 66 µM
- Cmax [29]: 32 µM
- Cmax [30]: 21 µM
- AUC [31]: 17 µM·h
- AUC [32]: 15 µM·h
- AUC [33]: 9 µM·h
- AUC [34]: 1040 µM·h
- AUC [35]: 1090 µM·h
- AUC [36]: 375 µM·h
- AUC [37]: 176 µM·h
- EC50 (Hepatitis C virus): 0.003 µM
- IC50 [38]: 0.013 µM

Compound: Cc1cc2c(-c3ccc[nH]c3=O)c(C(=O)O)n(Cc3cc4cc(F)c(F)cc4nc3Cl)c2cc1F
- EC50 (Hepatitis C virus): 0.03 µM
- IC50 [38]: 0.01 µM
